The target of test [1] is T1, Serine/threonine-protein kinase B-raf (Homo sapiens, UniProt P15056, V600E). Kind of test: Inhibition of B-Raf V600E mutant. Put shortly: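 Enzymatic IC50 determined in vitro against purified V600E BRAF.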
Test [2] addresses T1, Serine/threonine-protein kinase B-raf. Kind of test: Inhibition of BRAF V600E mutant-mediated ERK phosphorylation in human WM266.4 cells. Format: cell-based. Put shortly:
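Cellular IC50 for inhibition of phosphoERK formation.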

Test [3] in a line: Growth inhibition of human WM266.4 cells expressing BRAF V600E mutant after 5 days by SRB assay. The settings on record: WM 266-4, 120 h. Type of test: functional. Put shortly: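 Antiproliferative SRB assay in WM266.4 (BRAF mutant), WM1361 (NRAS mutant) and D24 (BRAF/NRAS wild-type) melanoma cells, with GI50 derived from the assay.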

T1 sequence (P15056 2-766 V600E limits assumed): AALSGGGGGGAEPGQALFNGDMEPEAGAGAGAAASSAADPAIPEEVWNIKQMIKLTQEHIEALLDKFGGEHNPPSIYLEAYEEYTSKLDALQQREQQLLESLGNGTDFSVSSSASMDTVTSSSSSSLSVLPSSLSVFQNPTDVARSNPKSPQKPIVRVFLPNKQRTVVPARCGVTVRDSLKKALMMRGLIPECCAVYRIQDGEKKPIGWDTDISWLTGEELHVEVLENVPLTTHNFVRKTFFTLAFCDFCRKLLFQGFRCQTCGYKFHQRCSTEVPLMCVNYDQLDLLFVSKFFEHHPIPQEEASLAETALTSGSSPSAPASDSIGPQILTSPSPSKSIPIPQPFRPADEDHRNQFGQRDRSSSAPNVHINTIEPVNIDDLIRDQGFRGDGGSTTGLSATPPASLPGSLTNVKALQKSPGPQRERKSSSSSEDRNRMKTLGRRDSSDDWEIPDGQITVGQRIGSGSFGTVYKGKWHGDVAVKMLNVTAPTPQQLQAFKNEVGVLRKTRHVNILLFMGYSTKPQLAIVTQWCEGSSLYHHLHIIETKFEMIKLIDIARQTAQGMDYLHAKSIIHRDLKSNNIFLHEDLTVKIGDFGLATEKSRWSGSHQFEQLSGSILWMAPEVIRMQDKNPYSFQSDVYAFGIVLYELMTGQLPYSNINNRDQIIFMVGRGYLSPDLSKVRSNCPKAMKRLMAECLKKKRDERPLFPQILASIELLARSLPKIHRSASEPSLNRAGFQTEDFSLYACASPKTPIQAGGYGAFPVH

Consider `CSc1cc(Oc2ccnc3ncc(=O)[nH]c23)ccc1NC(=O)Nc1cc(C(C)(C)C)nn1-c1ccccc1`, for which the IC50 in test [1] was determined as 0.45 µM; in test [2], 0.101 µM. The GI50 in test [3] was 0.027 µM.

As for `Cc1ccc(-n2nc(C(C)(C)C)cc2NC(=O)Nc2ccc(Oc3ccnc4nc(N5CCOCC5)cnc34)cc2F)cc1`, the IC50 in test [1] was above 10 µM; in test [2] it was 0.28 µM. For the same molecule, the GI50 in test [3] came out at 0.235 µM.

For `CN1CCN(c2cnc3c(Oc4ccc(NC(=O)Nc5cc(C(F)(F)F)ccc5F)c(F)c4)ccnc3n2)CC1`, the results for the IC50 in test [1] and in test [2] were 0.11 µM and 16 µM, respectively. In test [3], halving of growth (GI50) required 0.12 µM.

As to `O=C1CNc2nccc(Oc3ccc(NC(=O)Nc4cc(C(F)(F)F)ccc4F)cc3)c2N1`, the values for the IC50 in test [1] and in test [2] were 0.054 µM and 3.5 µM, respectively. Moreover, in test [3], the GI50 worked out at 1.69 µM.

Consider `Cc1ccc(-n2nc(C(C)(C)C)cc2NC(=O)Nc2ccc(Oc3ccnc4[nH]c(=O)c(C)nc34)c3ccccc23)cc1`, for which the IC50 stood at 0.099 µM in test [1] and 0.005 µM in test [2]. This molecule displayed a GI50 in test [3] of 0.075 µM.

For the molecule `O=C(Nc1ccc(Cl)c(C(F)(F)F)c1)Nc1ccc(Oc2ccnc3ncc(=O)[nH]c23)cc1F`, the IC50 came to 0.059 µM in test [1] and 16 µM in test [2]. Halving of growth in test [3] (GI50) required 3.9 µM.

With `Cc1ccc(-n2nc(C(C)(C)C)cc2NC(=O)Nc2ccc(Oc3ccnc4[nH]c(=O)c(N)nc34)cc2F)cc1`, the figures for the IC50 in test [1] and in test [2] were 0.32 µM and 0.011 µM, respectively. This molecule also displayed a GI50 in test [3] of 0.008 µM.

Turning to `O=C(Nc1cccc(Oc2ccnc3ncc(=O)[nH]c23)c1)c1cccc(OC(F)(F)F)c1`, the results for the IC50 in test [1] and in test [2] were 0.306 µM and 37 µM, respectively. In test [3], this molecule yielded a GI50 of 6.8 µM.

Take `CN1CCN(c2cnc3c(Oc4ccc(NC(=O)Nc5cc(C(C)(C)C)nn5-c5ccccc5)c(F)c4)ccnc3n2)CC1`: the IC50 in test [1] came to 4.1 µM; in test [2], 0.75 µM. Also, growth in test [3] was halved (GI50) at 0.417 µM.

Take `Nc1nc2c(Oc3ccc(NC(=O)Nc4cc(C(F)(F)F)ccc4F)c4ccccc34)ccnc2[nH]c1=O`: the results for the IC50 in test [1] and in test [2] were 0.005 µM and 0.049 µM, respectively. Further, the 50% growth inhibitory concentration (GI50) in test [3] is 0.015 µM.

With `CN(C)c1cnc2c(Oc3ccc(NC(=O)Nc4cc(C(C)(C)C)nn4-c4ccccc4)c(F)c3)ccnc2n1`, the IC50 was above 10 µM in test [1] and 1.7 µM in test [2]. Moreover, it took 1.1 µM to inhibit growth in test [3] by half (GI50).

`Cc1ccc(-n2nc(C(C)(C)C)cc2NC(=O)Nc2ccc(Oc3ccnc4ncc(=O)[nH]c34)cc2)cc1`: the IC50 was found to be 2.29 µM in test [1] and 0.634 µM in test [2]. In test [3], this molecule came in with a GI50 of 0.67 µM.

`CN(C)c1nc2c(Oc3ccc(NC(=O)Nc4cc(C(C)(C)C)nn4-c4ccccc4)c(F)c3)ccnc2[nH]1`: the IC50 in test [1] came out at 1.67 µM; in test [2], 1.7 µM. For the same molecule, in test [3], halving of growth (GI50) required 0.574 µM.

In the case of `Cc1ccc(-n2nc(C(C)(C)C)cc2NC(=O)Nc2ccc(Oc3ccnc4nc(C)c(=O)[nH]c34)c3ccccc23)cc1`, the IC50 stood at 17 µM in test [1] and 0.176 µM in test [2]. This molecule yielded a GI50 in test [3] of 1.5 µM.

For the molecule `Nc1nc2nccc(Oc3ccc(NC(=O)Nc4cc(C(F)(F)F)ccc4F)c(F)c3)c2[nH]c1=O`, the IC50 was determined as 0.168 µM in test [1] and 9.9 µM in test [2]. Further, the GI50 in test [3] worked out at 6.5 µM.

Take `Cc1ccc(-n2nc(C(C)(C)C)cc2NC(=O)Nc2ccc(Oc3ccnc4c3NCC(=O)N4)cc2F)cc1`: the values for the IC50 in test [1] and in test [2] were 0.051 µM and 0.011 µM, respectively. Besides, in test [3], the GI50 was 0.034 µM.

Turning to `Nc1nc2nccc(Oc3ccc(NC(=O)Nc4cc(C(F)(F)F)ccc4F)c4ccccc34)c2[nH]c1=O`, the IC50 in test [1] was found to be 0.043 µM; in test [2] it was 0.229 µM. The same molecule gave a GI50 in test [3] of 0.204 µM.

As for `O=C(Nc1ccc(Oc2ccnc3ncc(=O)[nH]c23)cc1)Nc1cc(C(F)(F)F)ccc1F`, the IC50 in test [1] was determined as 1.29 µM; in test [2], 4.2 µM. Besides, in test [3], the GI50 stood at 4 µM.

In the case of `CC(C)(C)c1cc(NC(=O)Nc2ccc(Oc3ccnc4[nH]c(=O)c(=O)[nH]c34)cc2F)n(-c2ccccc2)n1`, the figures for the IC50 in test [1] and in test [2] were 0.19 µM and 0.273 µM, respectively. In addition, growth in test [3] was halved (GI50) at 0.299 µM.

Consider `O=C(Nc1ccc(Cl)c(C(F)(F)F)c1)Nc1ccc(Oc2ccnc3[nH]c(=O)cnc23)cc1F`, for which the IC50 in test [1] worked out at 0.006 µM; in test [2] it was 0.66 µM. It took 1.3 µM to inhibit growth in test [3] by half (GI50).

With `O=C(Nc1ccc(Oc2ccnc3ncc(=O)[nH]c23)cc1)Nc1ccc(Cl)c(C(F)(F)F)c1`, the values for the IC50 in test [1] and in test [2] were 1.29 µM and above 100 µM, respectively. In test [3], the GI50 turned out to be 8.8 µM.

As for `CC(C)(C)c1cc(NC(=O)Nc2cccc(Oc3ccnc4ncc(=O)[nH]c34)c2)n(-c2ccccc2)n1`, the IC50 in test [1] was determined as 0.64 µM; in test [2], 1.7 µM. The same molecule returned a GI50 in test [3] of 1.6 µM.

As to `Cc1nc2c(Oc3ccc(NC(=O)Nc4cc(C(F)(F)F)ccc4F)c(F)c3)ccnc2[nH]c1=O`, the values for the IC50 in test [1] and in test [2] were 0.003 µM and 0.59 µM, respectively. Also, growth in test [3] was halved (GI50) at 0.85 µM.

For the molecule `O=C(Nc1ccc(Oc2ccnc3[nH]c(=O)cnc23)cc1)Nc1ccc(Cl)c(C(F)(F)F)c1`, the IC50 was 0.011 µM in test [1] and 4.89 µM in test [2]. Also, the GI50 in test [3] amounted to 9.1 µM.

For `O=C(Nc1cc(C(F)(F)F)ccc1F)Nc1ccc(Oc2ccnc3[nH]c(=O)c(C(F)(F)F)nc23)c2ccccc12`, the IC50 in test [1] was 0.134 µM; in test [2] it was above 10 µM. The same molecule returned a GI50 in test [3] above 10 µM.

As for `Cc1ccc(-n2nc(C(C)(C)C)cc2NC(=O)Nc2cccc(Oc3ccnc4ncc(=O)[nH]c34)c2)cc1`, the IC50 in test [1] was 0.58 µM; in test [2], 0.78 µM. Moreover, in test [3], the GI50 is 0.345 µM.

As to `CSc1cc(Oc2ccnc3ncc(=O)[nH]c23)ccc1NC(=O)Nc1cc(C(F)(F)F)ccc1F`, the figures for the IC50 in test [1] and in test [2] were 0.246 µM and 6.6 µM, respectively. Further, in test [3], the GI50 turned out to be 5 µM.

Regarding `Cc1ccc(-n2nc(C(C)(C)C)cc2NC(=O)Nc2ccc(Oc3ccnc4nc(N)c(=O)[nH]c34)cc2F)cc1`, the IC50 stood at 0.222 µM in test [1] and 0.07 µM in test [2]. The same molecule displayed a GI50 in test [3] of 0.128 µM.

On to `Cc1nc2nccc(Oc3ccc(NC(=O)Nc4cc(C(F)(F)F)ccc4F)c4ccccc34)c2[nH]c1=O`, for which the IC50 was found to be 0.108 µM in test [1] and 3.4 µM in test [2]. This molecule displayed a GI50 in test [3] of 8.5 µM.

For `CC(C)(C)c1cc(NC(=O)c2cccc(Oc3ccnc4[nH]c(=O)cnc34)c2)n(-c2ccccc2)n1`, the IC50 in test [1] was 0.87 µM; in test [2] it was 5 µM. In test [3], this molecule showed a GI50 of 2 µM.

Regarding `O=C(Nc1cccc(Oc2ccnc3ncc(=O)[nH]c23)c1)Nc1cc(C(F)(F)F)ccc1F`, the IC50 is 0.105 µM in test [1] and above 100 µM in test [2]. Halving of growth in test [3] (GI50) required 6.1 µM.

Take `CC(C)(C)c1cc(NC(=O)Nc2ccc(Oc3ccnc4[nH]c(=O)c(N)nc34)c3ccccc23)n(-c2ccccc2)n1`: the values for the half-maximal inhibitory concentration (IC50) in test [1] and in test [2] were 0.085 µM and 0.007 µM, respectively. In addition, the GI50 in test [3] was 0.009 µM.

Consider `O=C(Nc1ccc(Oc2ccnc3[nH]c(=O)cnc23)cc1F)Nc1cc(C(F)(F)F)ccc1F`, for which the IC50 in test [1] is 0.004 µM; in test [2], 0.78 µM. In test [3], this molecule returned a GI50 of 1.3 µM.

For `CSc1cc(Oc2ccnc3[nH]c(=O)[nH]c23)ccc1NC(=O)Nc1cc(C(C)(C)C)nn1-c1ccc(C)cc1`, in test [3], growth was halved (GI50) at 0.016 µM.

Turning to `Cc1ccc(-n2nc(C(C)(C)C)cc2NC(=O)Nc2ccc(Oc3ccnc4[nH]c(=O)[nH]c34)cc2F)cc1`, halving of growth in test [3] (GI50) required 0.046 µM.

Values taken from ChEMBL document CHEMBL1212820, “Novel hinge binder improves activity and pharmacokinetic properties of BRAF inhibitors” (J Med Chem, 2010).
